Converted amounts (≈) assume the structure as drawn. The source made the active and inactive calls. The rule behind the calls is not given here.
Key:
[1] = (§1) Bactericidal activity against Trichophyton mentagrophytes var. granulosum 1773 measured after 4 hrs; type: functional; conditions: Trichophyton mentagrophytes, 1773, 4 h
Procedure, shortened: (§2)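 Microbicidal (bactericidal/fungicidal) concentration, killing of microbial cells, determined per literature procedures; tests in duplicate, repeated twice.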

[2] = tested on: Trichophyton mentagrophytes; assay: Antimicrobial activity against Trichophyton mentagrophytes var. gypseum 1773 measured after 14 days by two-fold serial dilution method; type: functional
Candida albicans [3] = assay: Bactericidal activity against Candida albicans 855-653 measured after 4 hrs; type: functional; procedure, shortened: as §2
Candida albicans [4] = assay: Antimicrobial activity against Candida albicans 855-653 measured after 14 days by two-fold serial dilution method; type: functional
[5] = Cytotoxicity against human Chang cells assessed as reduction in cell viability at 0.7 to 11.3 uM by Cytell imaging analysis; type: cell-based
Procedure, shortened: (§3)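 WI-38 human embryonic lung and Chang liver cells exposed to compounds at three concentrations each (0.70–47.0 μM range, spanning antimicrobial concentrations); cytotoxicity read as number of viable cells counted.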

Aspergillus niger [6] = assay: Bactericidal activity against Aspergillus niger BKMF-1119 measured after 4 hrs; type: functional, organism-based; procedure, shortened: as §2
Staphylococcus aureus [7] = assay: Antimicrobial activity against Staphylococcus aureus 209p measured every 24 hrs for 5 days by two-fold serial dilution method; type: functional
Staphylococcus aureus [8] = assay: Bactericidal activity against Staphylococcus aureus 209p measured after 4 hrs; type: functional; procedure, shortened: as §2
[9] = tested on: Trichophyton mentagrophytes var. granulosum; assay: as §1; type: functional; procedure, shortened: as §2
Bacillus cereus [10] = assay: Bactericidal activity against Bacillus cereus ATCC 8035 measured after 4 hrs; type: functional; conditions: ATCC 8035, 4 h; procedure, shortened: as §2
Bacillus cereus [11] = assay: Antimicrobial activity against Bacillus cereus ATCC 8035 measured every 24 hrs for 5 days by two-fold serial dilution method; type: functional
WI-38 [12] = assay: Cytotoxicity against human WI38 cells assessed as reduction in cell viability at 0.7 to 11.3 uM by Cytell imaging analysis; type: cell-based; conditions: wi-38, 11.3 µM; procedure, shortened: as §3
Pseudomonas aeruginosa [13] = assay: Antimicrobial activity against Pseudomonas aeruginosa ATCC 9027 measured every 24 hrs for 5 days by two-fold serial dilution method; type: functional
Escherichia coli [14] = assay: Bactericidal activity against Escherichia coli CDC F-50 measured after 4 hrs; type: functional; procedure, shortened: as §2
Pseudomonas aeruginosa [15] = assay: Bactericidal activity against Pseudomonas aeruginosa ATCC 9027 measured after 4 hrs; type: functional; procedure, shortened: as §2
Aspergillus niger [16] = assay: Antimicrobial activity against Aspergillus niger BKMF-1119 measured after 14 days by two-fold serial dilution method; type: functional, organism-based
Escherichia coli [17] = assay: Antimicrobial activity against Escherichia coli CDC F-50 measured every 24 hrs for 5 days by two-fold serial dilution method; type: functional
[18] = Antioxidant activity assessed as ABAP free radical scavenging activity by measuring decrease in chemiluminescence intensity at 1 mM measured after 600 secs; type: functional; parameters: scale not given: the % may be the effect or the level left
Procedure, shortened: (§4)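 Chemiluminescent radical system of ABAP (2,2′-azobis(2-methylpropionamidine) dihydrochloride) plus luminol in buffer, total 1.000 mL; baseline recorded, then test substance added at 0.25, 0.50 or 1.00 mM; chemiluminescence intensity followed over time and expressed as percent of initial value. Ionol used as reference antioxidant.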

[19] = Antioxidant activity assessed as ABAP free radical scavenging activity by measuring decrease in chemiluminescence intensity at 0.5 mM; type: functional; parameters: scale not given: the % may be the effect or the level left; procedure, shortened: as §4
[20] = Antioxidant activity assessed as ABAP free radical scavenging activity by measuring decrease in chemiluminescence intensity at 0.25 mM; type: functional; parameters: scale not given: the % may be the effect or the level left; procedure, shortened: as §4
[21] = Antioxidant activity assessed as ABAP free radical scavenging activity by measuring decrease in chemiluminescence intensity at 0.25 mM measured after 400 secs; type: functional; procedure, shortened: as §4
[22] = Antioxidant activity assessed as ABAP free radical scavenging activity by measuring decrease in chemiluminescence intensity at 0.5 mM measured after 500 secs; type: functional; procedure, shortened: as §4
[23] = Antioxidant activity assessed as ABAP free radical scavenging activity by measuring decrease in chemiluminescence intensity at 1 mM; type: functional; parameters: scale not given: the % may be the effect or the level left; procedure, shortened: as §4
WI-38 [24] = assay: Cytotoxicity against human WI38 cells assessed as reduction in cell viability at 47 uM by Cytell imaging analysis; type: cell-based; conditions: wi-38, 47 µM; procedure, shortened: as §3
[25] = Cytotoxicity against human Chang cells assessed as reduction in cell viability at 47 uM by Cytell imaging analysis; type: cell-based; procedure, shortened: as §3

Row | SMILES | MIC (Candida albicans [3]; 855-653, 4 h) [µM] | MIC (Candida albicans [4]; 855-653, 336 h) [µM] | Activity [5] | MIC (Aspergillus niger [6]) | MIC (Staphylococcus aureus [7]) [µM] | MIC (Staphylococcus aureus [8]) [µM] | MIC [9] | MIC [2] | MIC (Bacillus cereus [10]) [µM] | MIC (Bacillus cereus [11]) [µM] | Activity (WI-38 [12]) | MIC (Pseudomonas aeruginosa [13]) | MIC (Escherichia coli [14]) | MIC (Pseudomonas aeruginosa [15]) | MIC (Aspergillus niger [16]) | MIC (Escherichia coli [17]) | Activity [18] [%] | Activity [19] [%] | Activity [20] [%] | MIC (Escherichia coli [14]; CDC F-50, 4 h) [µM] | also measured
1 | CC(=O)N1CCN(c2ccc(OCC3COC(Cn4ccnc4)(c4ccc(Cl)cc4Cl)O3)cc2)CC1 (stereo not drawn) [KETOCONAZOLE] | 15.2 (≈ 8.08 µg/mL) | 7.6 (≈ 4.04 µg/mL) |  |  |  |  |  |  |  |  |  |  |  |  |  |  |  |  |  |  | MIC [1]: 15.2 µM (≈ 8.08 µg/mL); MIC ([2]; var. gypseum 1773, 336 h): 7.6 µM (≈ 4.04 µg/mL)
2 | CCCCCCCCCC[N+](C)(C)CCNC(c1cc(C(C)(C)C)c(O)c(C(C)(C)C)c1)P(=O)(OC(C)C)OC(C)C.[Br-] (stereo not drawn) | 11.3 | 11.3 | Non-Toxic | inactive | 2.7 | 5.6 | inactive | inactive | 90 | 5.6 | Non-Toxic | inactive | inactive | inactive | inactive | inactive |  |  |  |  | 
3 | CCCCCCCCCC[N+](C)(C)CCCNC(c1cc(C(C)(C)C)c(O)c(C(C)(C)C)c1)P(=O)(OC(C)C)OC(C)C.[Br-] (stereo not drawn) | 11 | 11 | Non-Toxic | inactive | 0.7 | 1.3 | inactive | inactive | 177 | 2.7 | Non-Toxic | 22 µM |  |  | inactive | 44.3 µM | 26 | 26 | 44 | 177 | Activity [21]: Active; MIC (Pseudomonas aeruginosa [15]; ATCC 9027, 4 h): 44.3 µM; Activity [22]: Active
4 | CCCCCCCCCC[N+](C)(C)CCNC(c1cc(C(C)(C)C)c(O)c(C(C)(C)C)c1)P(=O)(OCC)OCC.[Br-] (stereo not drawn) | 47 | 47 | Non-Toxic | inactive | 2.9 | 2.9 | inactive | inactive | 2.9 | 2.9 | Non-Toxic | 94.1 µM |  | inactive | inactive | 94.1 µM |  | 26 | 44 | 188 | Activity [23]: 20%; Activity (WI-38 [24]): Toxic; Activity [25]: Toxic
5 | CC[N+](C)(C)CCNC(c1cc(C(C)(C)C)c(O)c(C(C)(C)C)c1)P(=O)(OC(C)C)OC(C)C (stereo not drawn) |  | 432 |  | inactive | 108 | 108 | inactive | inactive | 216 | 216 |  | inactive | inactive | inactive | inactive | inactive |  |  |  |  | MIC (Candida albicans [3]): inactive
6 | CCOP(=O)(OCC)C(NCCC[N+](C)(C)CC)c1cc(C(C)(C)C)c(O)c(C(C)(C)C)c1 (stereo not drawn) | > 500 |  |  | inactive | 442 | 442 | inactive | inactive | 221 | 221 |  | inactive | inactive | inactive | inactive | inactive | 26 | 26 | 44 |  | MIC (Candida albicans [4]): inactive
